The text below walks through data of ChEMBL document CHEMBL5653621, “Freezing the Bioactive Conformation to Boost Potency: The Identification of BAY 85-8501, a Selective and Potent Inhibitor of Human Neutrophil Elastase for Pulmonary Diseases” (ChemMedChem, 2015).

In data set [1] the target is Cytochrome P450 2C9 (Homo sapiens, UniProt P11712). Kind of data set: Inhibition of CYP2C9 in human pooled liver microsomes using diclofenac as substrate measured after 10 to 20 mins by LC-MS/MS analysis. It is filed as ADME, Microsome. In short, it runs like this:
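Pooled human liver microsomes were preincubated at 37°C for 10–20 min. […] Acetonitrile with internal standard stopped the reaction. Metabolite was measured by LC-MS/MS against a no-inhibitor reference, and IC50 was calculated.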

Data set [2] is described as follows: Metabolic stability in rat hepatocytes assessed as maximum bioavailability at <=[…] uM incubated for 90 mins by LC-MS/MS analysis. It is filed as ADME, Hepatocyte. To be noted: read-out: Fmax.
For data set [3], the target named is T1, Cathepsin G (Homo sapiens, UniProt P08311).
T1 sequence (P08311 whole entry): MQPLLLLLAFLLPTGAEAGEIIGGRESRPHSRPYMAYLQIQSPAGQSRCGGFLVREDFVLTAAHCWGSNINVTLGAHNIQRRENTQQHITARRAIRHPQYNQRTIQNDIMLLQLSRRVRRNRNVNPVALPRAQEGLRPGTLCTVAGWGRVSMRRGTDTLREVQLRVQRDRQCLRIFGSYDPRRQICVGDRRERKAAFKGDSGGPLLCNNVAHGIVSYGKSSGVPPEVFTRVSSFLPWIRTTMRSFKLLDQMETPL
Kind of data set: Inhibition of cathepsin G (unknown origin).

Data set [4] addresses Chymotrypsin (Homo sapiens, UniProt Q99895+P17538+P40313+Q6GPI1). Description: Inhibition of chymotrypsin (unknown origin). It is filed as protein assay.
Data set [5] deals with Trypsin (Homo sapiens, UniProt P07477+P07478+P35030). Kind of data set: Inhibition of trypsin (unknown origin). It is filed as protein assay.
Data set [6] addresses T2, Chymase (Homo sapiens, UniProt P23946).
T2 sequence (P23946 whole entry): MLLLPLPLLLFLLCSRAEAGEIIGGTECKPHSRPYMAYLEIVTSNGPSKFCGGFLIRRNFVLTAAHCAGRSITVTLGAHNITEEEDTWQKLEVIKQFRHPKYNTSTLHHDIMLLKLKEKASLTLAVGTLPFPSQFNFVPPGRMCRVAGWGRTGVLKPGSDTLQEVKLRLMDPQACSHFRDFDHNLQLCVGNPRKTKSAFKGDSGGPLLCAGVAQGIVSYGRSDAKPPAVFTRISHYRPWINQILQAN
Description: Inhibition of chymase (unknown origin).

The target of data set [7] is Dipeptidyl peptidase 2 (Homo sapiens, UniProt Q9UHL4). Description: Inhibition of DPP2 (unknown origin).
Data set [8] has as its target Dipeptidyl peptidase 4 (Homo sapiens, UniProt P27487). Kind of data set: Inhibition of DPP4 (unknown origin).
Data set [9] has as its target T3, Prolyl endopeptidase FAP (Homo sapiens, UniProt Q12884).
T3 sequence (Q12884 whole entry): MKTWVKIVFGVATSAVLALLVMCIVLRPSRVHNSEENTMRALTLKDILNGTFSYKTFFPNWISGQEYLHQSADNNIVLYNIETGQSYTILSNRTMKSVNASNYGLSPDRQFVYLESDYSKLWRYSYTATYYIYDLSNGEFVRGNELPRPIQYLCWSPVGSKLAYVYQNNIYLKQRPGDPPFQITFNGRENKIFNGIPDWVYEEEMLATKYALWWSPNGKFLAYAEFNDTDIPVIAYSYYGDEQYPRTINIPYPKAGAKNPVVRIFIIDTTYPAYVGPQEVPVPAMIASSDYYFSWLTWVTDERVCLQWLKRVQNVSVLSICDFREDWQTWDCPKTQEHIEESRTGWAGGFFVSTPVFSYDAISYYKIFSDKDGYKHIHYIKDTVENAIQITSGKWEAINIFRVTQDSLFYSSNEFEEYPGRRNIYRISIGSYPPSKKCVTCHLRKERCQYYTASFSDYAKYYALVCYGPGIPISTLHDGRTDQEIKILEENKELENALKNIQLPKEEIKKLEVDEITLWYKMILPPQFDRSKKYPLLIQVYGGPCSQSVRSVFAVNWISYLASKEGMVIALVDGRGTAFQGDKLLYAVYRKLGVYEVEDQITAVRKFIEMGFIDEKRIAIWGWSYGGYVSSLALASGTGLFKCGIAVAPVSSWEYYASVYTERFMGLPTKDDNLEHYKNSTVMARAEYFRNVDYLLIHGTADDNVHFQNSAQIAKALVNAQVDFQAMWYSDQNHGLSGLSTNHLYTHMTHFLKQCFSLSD
Description: Inhibition of FAP (unknown origin).

Data set [10] deals with Kallikrein-1 (Homo sapiens, UniProt P06870). Description: Inhibition of kallikrein-1 (unknown origin).
Sequence of Kallikrein-1 (P06870 whole entry): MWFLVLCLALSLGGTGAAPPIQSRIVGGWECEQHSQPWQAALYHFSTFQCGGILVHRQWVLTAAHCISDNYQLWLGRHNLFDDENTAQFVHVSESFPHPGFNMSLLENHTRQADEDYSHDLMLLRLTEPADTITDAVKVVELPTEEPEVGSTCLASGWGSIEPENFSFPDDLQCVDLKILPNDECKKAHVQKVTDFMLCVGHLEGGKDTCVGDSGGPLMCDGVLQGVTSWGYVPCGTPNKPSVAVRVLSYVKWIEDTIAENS
Data set [11] deals with Kallikrein-4 (Homo sapiens, UniProt Q9Y5K2). Description: Inhibition of kallikrein-4 (unknown origin).
Sequence of Kallikrein-4 (Q9Y5K2 whole entry): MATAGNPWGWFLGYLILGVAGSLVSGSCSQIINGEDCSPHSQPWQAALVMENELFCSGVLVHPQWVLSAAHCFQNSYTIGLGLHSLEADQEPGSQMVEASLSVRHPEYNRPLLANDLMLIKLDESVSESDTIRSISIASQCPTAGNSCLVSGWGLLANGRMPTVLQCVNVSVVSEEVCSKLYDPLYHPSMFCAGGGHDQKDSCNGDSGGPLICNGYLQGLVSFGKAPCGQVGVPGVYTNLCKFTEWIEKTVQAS
The target in data set [12] is T4, Kallikrein-5 (Homo sapiens, UniProt Q9Y337).
T4 sequence (Q9Y337 whole entry): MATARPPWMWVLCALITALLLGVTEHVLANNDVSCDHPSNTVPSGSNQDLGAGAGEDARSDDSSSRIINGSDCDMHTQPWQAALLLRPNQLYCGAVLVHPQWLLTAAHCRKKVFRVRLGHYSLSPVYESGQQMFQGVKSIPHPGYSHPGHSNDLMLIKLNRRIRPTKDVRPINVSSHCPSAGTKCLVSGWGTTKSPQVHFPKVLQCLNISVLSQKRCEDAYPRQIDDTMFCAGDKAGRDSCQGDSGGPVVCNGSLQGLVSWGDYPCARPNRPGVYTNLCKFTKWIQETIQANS
Description: Inhibition of kallikrein-5 (unknown origin).

The target of data set [13] is Kallikrein-7 (Homo sapiens, UniProt P49862). Description: Inhibition of kallikrein-7 (unknown origin).
Sequence of Kallikrein-7 (P49862 whole entry): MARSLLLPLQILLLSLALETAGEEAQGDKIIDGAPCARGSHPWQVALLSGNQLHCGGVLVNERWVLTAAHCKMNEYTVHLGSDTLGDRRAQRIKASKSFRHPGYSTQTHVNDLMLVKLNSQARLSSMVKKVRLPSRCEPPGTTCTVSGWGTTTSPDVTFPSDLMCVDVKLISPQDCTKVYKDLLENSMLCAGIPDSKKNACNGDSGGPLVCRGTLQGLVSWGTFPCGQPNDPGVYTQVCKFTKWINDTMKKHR
The target of data set [14] is T5, Kallikrein-12 (Homo sapiens, UniProt Q9UKR0).
T5 sequence (Q9UKR0 whole entry): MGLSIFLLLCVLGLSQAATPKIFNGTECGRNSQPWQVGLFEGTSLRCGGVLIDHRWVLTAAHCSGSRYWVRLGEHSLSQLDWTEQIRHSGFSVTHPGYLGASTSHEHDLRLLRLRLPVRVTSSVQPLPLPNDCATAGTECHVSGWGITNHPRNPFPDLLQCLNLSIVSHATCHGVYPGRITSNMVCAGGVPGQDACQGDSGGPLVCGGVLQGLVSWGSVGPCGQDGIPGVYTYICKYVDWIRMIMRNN
Kind of data set: Inhibition of kallikrein-12 (unknown origin).

Data set [15] addresses Plasma kallikrein (Homo sapiens, UniProt P03952). Description: Inhibition of kallikrein-B1 (unknown origin).
Data set [16] has as its target T6, Coagulation factor VII (Homo sapiens, UniProt P08709).
T6 sequence (P08709 whole entry): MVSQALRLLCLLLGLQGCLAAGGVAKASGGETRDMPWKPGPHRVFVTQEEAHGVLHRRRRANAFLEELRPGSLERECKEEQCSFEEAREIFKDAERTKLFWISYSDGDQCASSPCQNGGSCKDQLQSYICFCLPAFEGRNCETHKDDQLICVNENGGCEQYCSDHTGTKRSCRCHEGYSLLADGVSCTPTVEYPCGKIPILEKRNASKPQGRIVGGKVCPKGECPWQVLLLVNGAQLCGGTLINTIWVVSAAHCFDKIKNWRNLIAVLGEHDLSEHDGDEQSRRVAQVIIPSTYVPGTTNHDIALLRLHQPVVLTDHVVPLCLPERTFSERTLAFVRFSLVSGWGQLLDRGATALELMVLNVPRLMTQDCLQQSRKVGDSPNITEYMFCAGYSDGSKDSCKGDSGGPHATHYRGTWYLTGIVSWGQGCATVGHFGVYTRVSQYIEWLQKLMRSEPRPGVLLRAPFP
Description: Inhibition of FVIIa (unknown origin).

Data set [17] addresses Coagulation factor IX (Homo sapiens, UniProt P00740). Description: Inhibition of FIXa (unknown origin).
In data set [18] the target is Coagulation factor XI (Homo sapiens, UniProt P03951). Kind of data set: Inhibition of FXIa (unknown origin).
Sequence of Coagulation factor XI (P03951 19-387 limits assumed): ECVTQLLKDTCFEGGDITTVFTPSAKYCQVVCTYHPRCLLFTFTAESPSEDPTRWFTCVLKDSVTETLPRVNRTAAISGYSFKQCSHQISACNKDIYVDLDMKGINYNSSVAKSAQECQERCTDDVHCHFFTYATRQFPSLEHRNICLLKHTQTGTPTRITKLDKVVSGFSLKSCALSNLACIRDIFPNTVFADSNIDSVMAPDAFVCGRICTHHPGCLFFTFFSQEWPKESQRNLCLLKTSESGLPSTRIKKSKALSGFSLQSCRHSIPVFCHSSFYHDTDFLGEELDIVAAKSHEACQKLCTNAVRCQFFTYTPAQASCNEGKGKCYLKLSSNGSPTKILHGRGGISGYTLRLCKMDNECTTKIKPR
Sequence of Coagulation factor XI (P03951 388-625 limits assumed): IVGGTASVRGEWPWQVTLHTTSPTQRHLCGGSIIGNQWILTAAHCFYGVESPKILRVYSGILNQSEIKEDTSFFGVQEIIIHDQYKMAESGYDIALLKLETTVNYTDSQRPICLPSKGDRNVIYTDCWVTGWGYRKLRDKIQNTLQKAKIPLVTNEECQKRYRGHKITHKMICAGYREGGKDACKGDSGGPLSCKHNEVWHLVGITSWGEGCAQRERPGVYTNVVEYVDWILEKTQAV
Data set [19] has as its target Plasminogen (Homo sapiens, UniProt P00747). Kind of data set: Inhibition of plasmin (unknown origin).
Data set [20] is described as follows: Plasma clearance in rat at 0.3 mg/kg, po administered via gavage or 0.84 mg/kg, iv administered via infusion for 0.25 to 2 hrs by LC-MS/MS analysis. It is filed as ADME, organism-based. To be noted: in vivo.
Data set [21] can be described thus: Apparent volume of distribution at steady state in rat at 0.3 mg/kg, po administered via gavage or 0.84 mg/kg, iv administered via infusion for 0.25 to 2 hrs by LC-MS/MS analysis. It is filed as ADME, organism-based. To be noted: in vivo.
The nature of data set [22]: Half life in rat at 0.3 mg/kg, po administered via gavage or 0.84 mg/kg, iv administered via infusion for 0.25 to 2 hrs by LC-MS/MS analysis. It is filed as ADME, organism-based. The note with it: in vivo.
The nature of data set [23]: Oral bioavailability in rat at 0.3 mg/kg administered via gavage by LC-MS/MS analysis. Type of data set: ADME, organism-based. The note with it: in vivo.
In data set [24] the target is Cytochrome P450 3A4 (Homo sapiens, UniProt P08684). Kind of data set: Inhibition of CYP3A4 in human pooled liver microsomes using midazolam as substrate measured after 10 to 20 mins by LC-MS/MS analysis. On the technique in general: Liver microsomes are vesicles of endoplasmic reticulum, rich in cytochrome P450 enzymes.
Sequence of Cytochrome P450 3A4 (P08684 whole entry): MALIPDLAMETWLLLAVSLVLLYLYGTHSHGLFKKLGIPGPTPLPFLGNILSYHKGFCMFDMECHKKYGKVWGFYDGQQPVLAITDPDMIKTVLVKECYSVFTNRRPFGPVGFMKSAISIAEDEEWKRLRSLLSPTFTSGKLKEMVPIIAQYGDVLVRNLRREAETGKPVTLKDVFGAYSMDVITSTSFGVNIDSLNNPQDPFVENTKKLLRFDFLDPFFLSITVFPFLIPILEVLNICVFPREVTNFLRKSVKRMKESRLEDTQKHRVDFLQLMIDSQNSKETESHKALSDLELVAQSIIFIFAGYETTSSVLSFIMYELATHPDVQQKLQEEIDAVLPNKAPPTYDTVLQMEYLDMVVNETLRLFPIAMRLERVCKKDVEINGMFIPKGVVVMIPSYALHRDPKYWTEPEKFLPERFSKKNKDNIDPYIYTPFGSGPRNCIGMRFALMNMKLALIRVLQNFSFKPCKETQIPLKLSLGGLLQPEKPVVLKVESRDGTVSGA

Sequence of Plasminogen (P00747 97-580 limits assumed): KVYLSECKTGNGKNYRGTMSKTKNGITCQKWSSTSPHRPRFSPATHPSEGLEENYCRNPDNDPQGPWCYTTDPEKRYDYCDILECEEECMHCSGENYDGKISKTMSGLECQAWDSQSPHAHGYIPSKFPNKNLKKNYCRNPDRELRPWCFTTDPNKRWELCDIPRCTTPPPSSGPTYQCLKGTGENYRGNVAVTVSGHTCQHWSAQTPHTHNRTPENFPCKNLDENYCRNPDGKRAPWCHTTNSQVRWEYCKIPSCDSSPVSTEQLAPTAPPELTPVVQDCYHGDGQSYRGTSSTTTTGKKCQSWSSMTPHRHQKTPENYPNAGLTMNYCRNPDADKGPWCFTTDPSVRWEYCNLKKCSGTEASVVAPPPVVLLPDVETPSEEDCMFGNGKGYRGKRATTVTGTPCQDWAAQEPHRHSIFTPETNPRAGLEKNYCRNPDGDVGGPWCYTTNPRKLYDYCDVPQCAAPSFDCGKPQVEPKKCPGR
Sequence of Plasminogen (P00747 581-810 limits assumed): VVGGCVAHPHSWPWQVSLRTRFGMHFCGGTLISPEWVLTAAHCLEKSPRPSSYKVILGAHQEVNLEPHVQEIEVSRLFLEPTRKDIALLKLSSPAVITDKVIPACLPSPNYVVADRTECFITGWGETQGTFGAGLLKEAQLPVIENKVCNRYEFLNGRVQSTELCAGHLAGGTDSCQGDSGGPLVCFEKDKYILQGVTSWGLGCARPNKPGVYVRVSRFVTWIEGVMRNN
Sequence of Dipeptidyl peptidase 4 (P27487 whole entry): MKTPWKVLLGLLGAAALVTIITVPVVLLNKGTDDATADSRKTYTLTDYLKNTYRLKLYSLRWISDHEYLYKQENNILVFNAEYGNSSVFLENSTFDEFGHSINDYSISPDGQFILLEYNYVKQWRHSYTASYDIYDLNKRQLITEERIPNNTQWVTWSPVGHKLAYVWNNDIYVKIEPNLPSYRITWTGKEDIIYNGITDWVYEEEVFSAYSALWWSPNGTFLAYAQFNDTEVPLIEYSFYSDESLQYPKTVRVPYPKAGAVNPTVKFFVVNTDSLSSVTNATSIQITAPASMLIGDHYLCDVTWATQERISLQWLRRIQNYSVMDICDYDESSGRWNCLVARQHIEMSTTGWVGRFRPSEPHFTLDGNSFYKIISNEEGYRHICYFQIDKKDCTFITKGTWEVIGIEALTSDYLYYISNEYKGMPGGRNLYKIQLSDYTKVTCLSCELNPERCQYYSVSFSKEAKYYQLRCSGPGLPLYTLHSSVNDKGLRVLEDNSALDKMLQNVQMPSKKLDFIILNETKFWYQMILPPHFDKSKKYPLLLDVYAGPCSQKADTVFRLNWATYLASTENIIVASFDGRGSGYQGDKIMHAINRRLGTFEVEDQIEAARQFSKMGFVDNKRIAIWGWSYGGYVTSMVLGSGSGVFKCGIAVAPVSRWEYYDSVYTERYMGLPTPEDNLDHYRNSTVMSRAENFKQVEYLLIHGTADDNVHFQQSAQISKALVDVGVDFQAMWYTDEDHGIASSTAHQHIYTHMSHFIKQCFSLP
Sequence of Cytochrome P450 2C9 (P11712 whole entry): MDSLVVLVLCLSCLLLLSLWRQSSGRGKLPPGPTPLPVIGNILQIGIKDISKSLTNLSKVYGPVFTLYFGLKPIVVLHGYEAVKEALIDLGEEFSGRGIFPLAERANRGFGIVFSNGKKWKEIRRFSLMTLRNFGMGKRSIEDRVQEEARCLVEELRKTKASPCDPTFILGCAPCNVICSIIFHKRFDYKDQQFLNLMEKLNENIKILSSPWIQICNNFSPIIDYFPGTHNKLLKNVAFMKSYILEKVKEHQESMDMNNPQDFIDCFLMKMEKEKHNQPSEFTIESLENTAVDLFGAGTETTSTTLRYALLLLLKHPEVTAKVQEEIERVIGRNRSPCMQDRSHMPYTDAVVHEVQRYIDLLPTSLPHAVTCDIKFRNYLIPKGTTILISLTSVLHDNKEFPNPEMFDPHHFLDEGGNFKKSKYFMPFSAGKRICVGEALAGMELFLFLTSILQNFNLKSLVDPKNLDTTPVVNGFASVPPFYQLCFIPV
Sequence of Plasma kallikrein (P03952 20-390 limits assumed): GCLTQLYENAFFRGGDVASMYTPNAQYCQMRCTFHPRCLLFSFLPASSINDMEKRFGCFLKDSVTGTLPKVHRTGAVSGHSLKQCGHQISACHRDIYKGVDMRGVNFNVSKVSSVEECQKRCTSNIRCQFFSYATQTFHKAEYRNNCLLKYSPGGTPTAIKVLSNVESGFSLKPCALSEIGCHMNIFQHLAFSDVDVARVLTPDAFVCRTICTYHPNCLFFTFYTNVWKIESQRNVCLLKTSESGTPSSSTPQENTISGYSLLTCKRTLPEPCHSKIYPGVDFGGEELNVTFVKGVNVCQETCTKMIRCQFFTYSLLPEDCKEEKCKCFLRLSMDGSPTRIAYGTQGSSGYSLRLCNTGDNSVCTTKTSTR
Sequence of Plasma kallikrein (P03952 391-638 limits assumed): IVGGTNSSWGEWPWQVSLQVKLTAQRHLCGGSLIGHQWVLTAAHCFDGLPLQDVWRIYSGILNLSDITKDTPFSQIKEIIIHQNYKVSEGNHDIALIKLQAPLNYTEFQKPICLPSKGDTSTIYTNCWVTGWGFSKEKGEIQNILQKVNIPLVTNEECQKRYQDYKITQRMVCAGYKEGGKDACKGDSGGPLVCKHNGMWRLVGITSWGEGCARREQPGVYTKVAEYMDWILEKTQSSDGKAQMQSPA
Sequence of Coagulation factor IX (P00740 47-191 limits assumed): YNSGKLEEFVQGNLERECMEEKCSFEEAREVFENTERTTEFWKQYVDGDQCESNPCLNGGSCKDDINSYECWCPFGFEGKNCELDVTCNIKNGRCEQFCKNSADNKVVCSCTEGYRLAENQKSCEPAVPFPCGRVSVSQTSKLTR
Sequence of Coagulation factor IX (P00740 227-461 limits assumed): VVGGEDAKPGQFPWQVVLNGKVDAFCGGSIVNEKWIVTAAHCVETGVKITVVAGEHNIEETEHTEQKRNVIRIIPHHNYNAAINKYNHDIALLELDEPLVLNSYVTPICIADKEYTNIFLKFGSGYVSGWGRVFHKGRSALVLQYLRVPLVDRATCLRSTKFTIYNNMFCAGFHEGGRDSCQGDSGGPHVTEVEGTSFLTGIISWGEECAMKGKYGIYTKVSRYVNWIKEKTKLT

`CC(=O)C1=C(C)N(c2cccc(C(F)(F)F)c2)C(=O)N[C@@H]1c1ccc(C#N)nc1` [BAY-678]: the IC50 in data set [1] was 12 µM; in data set [3] it was greater than 30 µM; in data set [4], greater than 30 µM; in [5] it was greater than 30 µM; in [6], greater than 30 µM; in data set [7], greater than 30 µM. Besides, the half-maximal inhibitory concentration (IC50) in [8], in data set [9], in data set [10], in data set [11], in data set [12] and in [13] was greater than 30 µM each time. Moreover, the IC50 in data set [14], in data set [15], in data set [16], in data set [17], in [18] and in [19] was greater than 30 µM in each case. The same compound had an IC50 in [24] greater than 50 µM. The Fh at […], 1 µM in data set [2] was 57%. Also, the CL in [20] is 33 mL/min/kg. Further, in data set [21], the “Vdss(app)” value was 3.9 L/kg. In data set [22], this compound gave a t1/2 of 1.3 h. The compound further returned a F in data set [23] of 83%.
Turning to `CC1=C(C#N)[C@@H](c2ccc(C#N)cc2S(C)(=O)=O)N(C)C(=O)N1c1cccc(C(F)(F)F)c1`, the IC50 in data set [1] is greater than 50 µM; in data set [3], greater than 30 µM; in [4] it was greater than 30 µM; in [5] it was greater than 30 µM; in data set [6], greater than 30 µM; in data set [7] it was greater than 30 µM. In addition, the 50% inhibitory concentration (IC50) in data set [8], in data set [9], in data set [10], in data set [11], in [12] and in data set [13] was greater than 30 µM throughout. For the same compound, the IC50 in data set [14], in data set [15], in data set [16], in data set [17], in [18] and in data set [19] was greater than 30 µM each time. The compound further returned an IC50 in data set [24] greater than 50 µM. In data set [20], this compound registered a CL of 8.3 mL/min/kg. In addition, the “Vdss(app)” value in data set [21] amounted to 5.8 L/kg. In [22], this compound came in with a t1/2 of 8.5 h. In addition, in data set [23], the F is 63%.

Usually IC50 stands for the concentration that gives 50% inhibition. Low readings indicate greater potency in that assay, high ones weaker potency in that assay.
